Results pooled from the literature.
Protocols differ between the studies behind these lines.
Si: Sucrase-isomaltase, intestinal (Si, Rattus norvegicus, UniProt P23739)
Abl2: Abl2 (Mus musculus, UniProt Q4JIM5)

| Compound | target | assay | test system | setting | measurement | result |
| --- | --- | --- | --- | --- | --- | --- |
| COc1cc(Cl)c(C(=O)N[C@@H](CN[C@H]2CC[C@@H](N)CC2)Cc2ccc(C#N)cc2)cc1-c1ccc(CN[C@H](C)c2ccc(C)cc2)o1 | Eukaryotic translation initiation factor 2-alpha kinase 1 (EIF2AK1, Homo sapiens, UniProt Q9BQI3) | enzyme activity, inhibitor | – | 1 µM | remaining activity | 93% |
| O=C1OC[C@H]2OC(=O)c3cc(O)c(O)c(O)c3-c3c(O)c(O)c(O)c4c3C(=O)O[C@H]([C@H]3OC(=O)c5c-4c(O)c(O)c(O)c5[C@H]3O)[C@@H]2OC(=O)c2cc(O)c(O)c(O)c2-c2c1cc(O)c(O)c2O | Si | enzyme activity, inhibitor | – | 200 µg/mL | inhibition | 52.8% |
| Cc1ccc(Nc2nccc(N(C)c3ccc4c(C)n(C)nc4c3)n2)cc1S(N)(=O)=O | Abl2 | enzyme activity, inhibitor | – | 10 µM | inhibition | 76% |
| CCCOc1ccc(OC)c(F)c1C(=O)c1ccc(C(=O)N[C@@H]2CNC[C@H]2NC(=O)c2ccc3[nH]ncc3c2)cc1 | Abl2 | enzyme activity, inhibitor | – | 10 µM | remaining activity | 87% |
| O=C(c1ccc(F)cc1)N(Cc1ccccc1)C1CCCCC1 | 5-hydroxytryptamine receptor 1A (HTR1A, Homo sapiens, UniProt P08908) | ligand displacement, radioligand | – | 10 µM | inhibition | 2% |
| Cn1c2c(c3ccc(Cl)c(Cl)c31)C(C#N)C1(CCOCC1)NC2=O (stereo not shown) | Rhodopsin kinase GRK1 (GRK1, Homo sapiens, UniProt Q15835) | thermal stability, DSF | – | 10 µM | ΔTm | 0.4 °C |
| Cc1ccc(C(=O)Nc2ccc(CN3CCN(C)CC3)c(C(F)(F)F)c2)cc1C#Cc1cnc2cccnn12 | Serine/threonine-protein kinase RIO2 (RIOK2, Homo sapiens, UniProt Q9BVS4) | enzyme activity, inhibitor | – | 23.5 nM | remaining activity | 88% |
| C[S+]([O-])c1ccc(-c2nc(-c3ccncc3)c(-c3ccc(F)cc3)[nH]2)cc1 (stereo not shown) | Bromodomain-containing protein 1, bromodomain (BRD1, Homo sapiens, UniProt O95696) | thermal stability, DSF | – | 10 µM | ΔTm | -0.23 °C |
| O=c1c(O[C@@H]2O[C@H](CO)[C@@H](O)[C@H](O)[C@H]2O)c(-c2ccc(O)c(O)c2)oc2cc(O)cc(O)c12 | Si | enzyme activity, inhibitor | – | 50 µg/mL | inhibition | 30.8% |
| CCOCc1nc(O)c(-c2nnc(Cc3ccc(Cl)cn3)o2)c(O)c1-c1c(OC)cccc1OC | Apelin receptor (APLNR, Homo sapiens, UniProt P35414) | binding, radioligand | – | – | kon | 5.17e+06 M⁻¹ s⁻¹ |
| CCCc1c(-c2ccc(O)cc2)nn(-c2ccc(O)cc2)c1-c1ccc(O)cc1 | Estrogen receptor (ESR1, Homo sapiens, UniProt P03372) | reporter gene, agonist, luciferase | U2OS | – | Emax | 120% |
| O=c1c(O[C@@H]2O[C@@H](CO)[C@H](O)[C@H]2O)c(-c2ccc(O)c(O)c2)oc2cc(O)cc(O)c12 | Si | enzyme activity, inhibitor | – | 200 µg/mL | inhibition | 58.3% |
| O=C(O)C(=O)Cc1ccccc1 | D-dopachrome decarboxylase (Homo sapiens, UniProt P30046) | enzyme activity, substrate | – | – | Km | 2400 µM |
| O=C(Nc1cccc(-c2ccn[nH]2)c1)c1cccc2cn[nH]c12 | pqsE (Pseudomonas aeruginosa, UniProt P20581) | thermal stability, DSF | – | 100 µM | ΔTm | 3.4 °C |
| O=C(c1ccc(Cl)cc1)N(Cc1ccccc1)C1CCCCC1 | Glucocorticoid receptor (NR3C1, Homo sapiens, UniProt P04150) | cell-free assay | – | 10 µM | inhibition | 28.5% |
| Nc1ncnc2occ(-c3ccc(NC(=O)Nc4cc(C(F)(F)F)ccc4F)cc3)c12 | Phosphatidylinositol 3-kinase catalytic subunit type 3 (PIK3C3, Homo sapiens, UniProt Q8NEB9) | cell-free assay | – | 20 µM | remaining signal | 73% |
